From ChEMBL document CHEMBL3351787, “Electrophilic warhead-based design of compounds preventing NLRP3 inflammasome-dependent pyroptosis” (J Med Chem, 2014) come the findings set out here.

The source made the active and inactive calls.

One data set concerns THP-1. The data set is described as follows: (§1) Antipyroptotic activity in PMA-differentiated and LPS-primed human THP1 cells assessed as decrease in nigericin-induced pyroptosis measured as LDH activity after 1 hrs pretreated with 10 uM nigericin for 1.5 hrs by colorimetric assay. The data set is classed as functional, cell-based. Put shortly:
(§2)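 Differentiated (PMA) and LPS-primed THP-1 cells received compound at 0.001-10 μM 1 h ahead of nigericin (10 μM, 1.5 h). Supernatant LDH activity measured by colorimetric assay, expressed as decrease of cell death vs vehicle alone; pEC50 derived from concentration-response curves. Mean±SEM, ≥4 experiments in triplicate.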

The nature of data set [1]: as §1. The data set is classed as functional, cell-based. The following applies: thp-1. Put shortly: as §2
Data set [2] can be described thus: Cytotoxicity against human HK2 cells assessed as cell viability after 72 hrs by MTT assay. The conditions noted are these: read-out: TC50. The data set is classed as cell-based, HK-2. The method in brief:
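MTT viability assay in human renal epithelial HK-2 cells. TC50 defined as molar concentration lowering HK-2 viability by 50%.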
For orientation: Tetrazolium dyes change colour on reduction, which living cells bring about.

Data set [3] is described as follows: Antipyroptotic activity in PMA-differentiated and LPS-primed human THP1 cells assessed as decrease in ATP-induced pyroptosis measured as LDH activity at 10 uM after 1 hrs by colorimetric assay. The following applies: THP-1, 1 h. The class given is functional.
Data set [4] can be described thus: Antipyroptotic activity in PMA-differentiated and LPS-primed human THP1 cells assessed as decrease in ATP-induced pyroptosis measured as LDH activity after 1 hrs pretreated with 5 mM ATP for 1 hr by colorimetric assay. The data set is classed as functional, cell-based. The conditions noted are these: thp-1. The method in brief: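 PMA-differentiated, LPS-primed THP-1 cells pre-treated 1 h with compound (0.001-10 μM), then ATP 5 mM for 1 h. LDH in collected supernatant read colorimetrically; output as decrease of cell death vs vehicle. EC50 taken as concentration giving 50% of maximal possible effect. Mean±SEM of at least four experiments in triplicate.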

Data set [5] is described as follows: cysteamine reactivity assessed as second-order reaction rate constant in PBS at pH 7.4 and […] by DTNB spectrophotometric assay.
The target of a further data set is T1, Caspase-1 (Homo sapiens, UniProt P29466).
T1 sequence (P29466 whole entry): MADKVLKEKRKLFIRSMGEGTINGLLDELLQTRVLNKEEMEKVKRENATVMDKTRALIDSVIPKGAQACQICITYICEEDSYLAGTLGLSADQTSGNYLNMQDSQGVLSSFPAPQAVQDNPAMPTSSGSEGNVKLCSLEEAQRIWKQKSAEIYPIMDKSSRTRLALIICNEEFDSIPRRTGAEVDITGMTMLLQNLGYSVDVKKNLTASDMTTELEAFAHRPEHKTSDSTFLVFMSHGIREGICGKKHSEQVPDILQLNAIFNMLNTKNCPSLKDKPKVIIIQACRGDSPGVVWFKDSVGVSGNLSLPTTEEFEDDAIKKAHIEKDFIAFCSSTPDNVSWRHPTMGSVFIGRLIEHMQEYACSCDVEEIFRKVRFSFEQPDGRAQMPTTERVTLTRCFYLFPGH
As to the kind of experiment: (§3) Inhibition of caspase 1 (unknown origin) using N-acetyl-Tyr-Val-Ala-Asp-para-nitroanilide substrate assessed as rate of para-nitroanilide release by spectrophotometric assay. The method in brief:
(§4)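 Caspase-1 from THP-1 cell cultures (50 U) pre-incubated 15-60 min with compound at 0.01-10 μM, then activity followed continuously by pNA release from Ac-YVAD-pNA (200 μM; 1 h) at 405 nm. kobs at each concentration used to obtain kinact (irreversible first-order rate) and Ki = k-1/k1.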

Data set [6] addresses T2, Caspase-1 (Homo sapiens) (UniProt P29466).
T2 sequence (whole entry): T1 sequence (P29466 whole entry)
Described as §3. The method in brief: as §4

The target of data set [7] is T2, Caspase-1 (Homo sapiens). The data set is described as follows: Inhibition of caspase 1 (unknown origin) using N-acetyl-Tyr-Val-Ala-Asp-para-nitroanilide substrate assessed as rate of para-nitroanilide release at 0.01 to 10 uM by spectrophotometric assay. The following applies: TDE = time-dependent effect. Put shortly: as §4
Data set [8] is described as follows: Activation of Keap1-Nrf2 pathway in human THP1 cells assessed as NFE2L2 marker gene expression level at 10 uM after 2 hrs by RT-PCR analysis. The class given is functional, cell-based. The following applies: THP-1.
Data set [9] has as its target T2, Caspase-1 (Homo sapiens). The data set is described as follows: Inhibition of caspase 1 (unknown origin) using N-acetyl-Tyr-Val-Ala-Asp-para-nitroanilide substrate assessed as rate of para-nitroanilide release after 15 to 60 mins preincubation by spectrophotometric assay. Put shortly: as §4
Data set [10] is described as follows: Activation of KIea[1/Nrf2 pathway in human THP1 cells assessed as HMOX1 marker gene expression level at 10 uM after 2 hrs by RT-PCR analysis. The following applies: THP-1. The data set is classed as functional, cell-based.
Data set [11] has as its target NACHT, LRR and PYD domains-containing protein 3 (Homo sapiens) (UniProt Q96P20). As to the kind of experiment: Inhibition of recombinant NLRP3-ATPase (unknown origin) assessed as hydrolysis of ATP at 10 uM. Put shortly:
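Recombinant NLRP3 (0.01 μg) pre-incubated 15 min with compound (10 μM); ATP 250 μM then added and incubated 1 h at 37 °C. ATP hydrolysis quantified as Pi content by colorimetric phosphate detection. Expressed as % inhibition vs vehicle; mean±SEM of ≥3 experiments in duplicate.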

Data set [12] has as its target T2, Caspase-1 (Homo sapiens). The data set is described as follows: Inhibition of caspase 1 (unknown origin) using N-acetyl-Tyr-Val-Ala-Asp-para-nitroanilide substrate assessed as rate of para-nitroanilide release at 10 uM by spectrophotometric assay. Put shortly:
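Caspase-1 enzyme from THP-1 cultures (50 U) pre-incubated 15 min with compound (10 μM) in reaction buffer at 37 °C. Ac-YVAD-pNA substrate (200 μM) added; pNA release monitored continuously at 405 nm over 1 h. Reported as % inhibition vs vehicle; mean±SEM, ≥3 experiments in duplicate.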

Chain of NACHT, LRR and PYD domains-containing protein 3 (Homo sapiens) (Q96P20 whole entry, the tested form may be a part): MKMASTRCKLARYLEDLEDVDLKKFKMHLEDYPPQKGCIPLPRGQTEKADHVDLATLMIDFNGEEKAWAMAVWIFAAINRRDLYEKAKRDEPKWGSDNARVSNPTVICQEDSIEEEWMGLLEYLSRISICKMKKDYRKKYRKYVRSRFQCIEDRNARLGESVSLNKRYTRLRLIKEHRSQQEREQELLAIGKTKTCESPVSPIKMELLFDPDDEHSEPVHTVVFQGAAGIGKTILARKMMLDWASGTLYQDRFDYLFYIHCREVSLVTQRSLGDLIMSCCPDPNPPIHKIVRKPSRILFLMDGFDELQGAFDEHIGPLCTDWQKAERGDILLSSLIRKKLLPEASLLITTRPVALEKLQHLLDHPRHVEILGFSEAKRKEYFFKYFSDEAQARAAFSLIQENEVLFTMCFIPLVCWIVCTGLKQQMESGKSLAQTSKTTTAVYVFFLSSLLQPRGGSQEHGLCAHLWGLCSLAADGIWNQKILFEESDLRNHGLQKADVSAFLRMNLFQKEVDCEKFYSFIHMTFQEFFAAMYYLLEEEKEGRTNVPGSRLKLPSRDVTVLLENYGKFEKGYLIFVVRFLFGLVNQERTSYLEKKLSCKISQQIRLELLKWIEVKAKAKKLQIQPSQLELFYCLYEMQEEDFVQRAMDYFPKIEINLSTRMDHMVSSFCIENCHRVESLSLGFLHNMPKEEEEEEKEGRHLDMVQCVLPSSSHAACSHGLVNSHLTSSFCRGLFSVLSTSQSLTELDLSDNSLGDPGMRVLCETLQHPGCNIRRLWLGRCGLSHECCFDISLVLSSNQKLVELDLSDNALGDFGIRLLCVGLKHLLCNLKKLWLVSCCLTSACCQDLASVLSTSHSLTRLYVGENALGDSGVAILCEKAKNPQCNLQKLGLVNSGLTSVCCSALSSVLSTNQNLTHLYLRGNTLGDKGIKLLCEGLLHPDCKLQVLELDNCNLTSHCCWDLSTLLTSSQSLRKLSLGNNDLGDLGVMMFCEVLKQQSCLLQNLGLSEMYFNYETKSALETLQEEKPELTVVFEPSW

For `C=C(C(=O)OCC)C(OCCC(=O)OCC)c1ccc(Cl)cc1Cl` (stereo unspecified), the inhibition (commonly the change of the read-out against control, counted positive when it falls) in the data set on THP-1 was “Dose-dependent effect”. Further, the pEC50 (in general, the EC50 on a negative log10 scale, so that one unit is a factor of ten) in data set [1] was found to be 6.7; in [4] it was 7.1. In data set [2], the CC50 at 72 h was greater than 100 µM. Also, the inhibition at 10 µM in data set [3] was found to be 43.9%.

As to `C=C(C(=O)OCC)C(O)c1ccccc1Cl` (stereo unspecified), in data set [5], the k2 turned out to be 0.866 M⁻¹ s⁻¹. Moreover, at Caspase-1, the Ki (as a rule, the equilibrium dissociation constant of an inhibitor or competing ligand from its target) was found to be 9.6 µM. Moreover, the Kinact at Caspase-1 (Homo sapiens) [6] is 3.2 s⁻¹. Further, the inhibition entry with THP-1 is “Dose-dependent effect”; at Caspase-1 (Homo sapiens) [7], “tde”; at Caspase-1 (Homo sapiens) [9], “Dose-dependent effect”; in data set [11], 51.8%. For the same compound, the values for the pEC50 in [1] and in [4] were 6.8 and 6.9, respectively. Also, the CC50 at 72 h in data set [2] stood at 67 µM. Further, the result in [8] and in [10] was Active. For the same compound, the inhibition at 10 µM in [3] was 75.1%.

`C/C=C(/C(=O)OCC)C(O)c1ccccc1Cl` (stereo unspecified): the inhibition entry with THP-1 was “Dose-dependent effect”. Besides, the negative-log EC50 (pEC50) in data set [1] was determined as 6.8; in data set [4] it was 6.9. Besides, the CC50 at 72 h in [2] is 73.8 µM. The inhibition at 10 µM in data set [3] came to 31.8%.

Turning to `C=C(C#N)C(O)c1ccccc1Cl` (stereo unspecified), the k2 in data set [5] was 0.777 M⁻¹ s⁻¹. For the same compound, the CC50 at 72 h in [2] stood at 11.6 µM. Also, the inhibition on Caspase-1 (Homo sapiens) [12] stood at 36.2%; in data set [11], 80.5%. In data set [3], the inhibition at 10 µM amounted to 83%.

As for `C=C(C(=O)O)C(O)c1ccccc1Cl` (stereo unspecified), the k2 in data set [5] was 0.117 M⁻¹ s⁻¹. Also, the CC50 at 72 h in [2] is greater than 100 µM. Further, in data set [11], the inhibition stood at 80.2%. The inhibition at 10 µM in data set [3] turned out to be 42%.

For the compound `C=C(C(=O)OCC)C(O)c1ccccc1[N+](=O)[O-]` (stereo unspecified), the inhibition result in the data set with THP-1 is “Dose-dependent effect”. Further, the pEC50 in data set [1] is listed as 6.7; in [4], 6.5. The CC50 at 72 h in data set [2] turned out to be 7.8 µM. In addition, the inhibition at 10 µM in data set [3] turned out to be 63.7%.

In the case of `C=C(C(=O)OCC)C(OCCC(=O)OCC)c1c(Cl)cccc1Cl` (stereo unspecified), in the data set on THP-1, the inhibition result was “Dose-dependent effect”. Also, the pEC50 in [1] and in data set [4] was 6.9 in each case. Moreover, the CC50 at 72 h in data set [2] is greater than 100 µM. Moreover, the inhibition at 10 µM in data set [3] amounted to 68.8%.

On to `C/C=C(\C(=O)OCC)C(O)c1ccccc1Cl` (stereo unspecified), for which the k2 in data set [5] amounted to 0.126 M⁻¹ s⁻¹. Moreover, the inhibition result is “Dose-dependent effect” in the data set on THP-1, 25.4% on Caspase-1 (Homo sapiens) [12] and 23.3% in [11]. Also, the pEC50 in data set [1] stood at 6.3; in data set [4], 7. Moreover, the CC50 at 72 h in [2] was determined as 80.1 µM. In [3], the inhibition at 10 µM is 36.2%.

`C=C1C(=O)O[C@@H]2C3O[C@]3(C)CC/C=C(\C)CC[C@@H]12` (stereo partly specified): the k2 in data set [5] was 47.9 M⁻¹ s⁻¹. Also, the Ki at Caspase-1 was 10.6 µM. Moreover, on Caspase-1 (Homo sapiens) [6], the Kinact came out at 4 s⁻¹. Also, the inhibition result in the data set on THP-1 was “Dose-dependent effect”; at Caspase-1 (Homo sapiens) [7] it was “tde”; at Caspase-1 (Homo sapiens) [9], “Dose-dependent effect”; in data set [11], 25.9%. In addition, the pEC50 in [1] was 6.3; in [4], 6.9. In addition, the CC50 at 72 h in [2] came out at 20.1 µM. Besides, the inhibition at 10 µM in data set [3] was 100%.

Regarding `C=C(C(=O)OCC)C(O)c1ccccc1F` (stereo unspecified), in the data set with THP-1, the inhibition result is “Dose-dependent effect”. In addition, the pEC50 is reported as 6.6 in data set [1] and 6.8 in [4]. Also, the CC50 at 72 h in data set [2] was 25.4 µM. Besides, the inhibition at 10 µM in data set [3] is 82.3%.
